In ChEMBL document CHEMBL1772977, “Synthesis and biological evaluation of novel 4-benzylpiperazine ligands for sigma-1 receptor imaging” (Bioorg Med Chem, 2011):

Legend:
[1] = Displacement of [3H]ditolylguanidine from sigma 2 receptor in rat liver membrane by competitive binding assay; format: cell membranes
Procedure, shortened: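 Sigma-2 competition binding used rat liver membranes with [3H]ditolylguanidine as radioligand. 10 µM dextrallorphan was present to mask sigma-1 sites. Ki was derived by Cheng–Prusoff from at least three independent experiments, each in triplicate, and is reported as mean ± SD.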

[2] = target: Sigma non-opioid intracellular receptor 1 (Rattus norvegicus, UniProt Q9R0C9); assay: Displacement of (+)-[3H]pentazocine from sigma 1 receptor in rat brain membranes by competitive binding assay; format: cell membranes
Sigma non-opioid intracellular receptor 1, sequence (Q9R0C9 whole entry): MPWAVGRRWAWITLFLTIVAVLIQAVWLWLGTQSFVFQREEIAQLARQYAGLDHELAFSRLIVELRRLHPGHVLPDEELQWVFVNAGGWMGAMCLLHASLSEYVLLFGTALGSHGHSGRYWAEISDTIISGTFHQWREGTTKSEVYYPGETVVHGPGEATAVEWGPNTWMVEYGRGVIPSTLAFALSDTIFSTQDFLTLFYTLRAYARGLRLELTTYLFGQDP
Procedure, shortened: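 Sigma-1 competition binding used rat brain membranes as receptor material with (+)-[3H]pentazocine as radioligand. Ki was derived by Cheng–Prusoff from at least three independent experiments, each in triplicate, and is reported as mean ± SD.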

| Compound | Ki [1] | Ki [2] |
| --- | --- | --- |
| O=[N+]([O-])c1ccc(CN2CCN(Cc3ccc4c(c3)OCO4)CC2)cc1 | 40.5 nM | 0.43 nM |
| Cc1ccc(CN2CCN(Cc3ccc4c(c3)OCO4)CC2)cc1 | 49.8 nM | 0.91 nM |
